Measured values from different studies.
Protocols differ between the studies behind these lines.
Target: Mitogen-activated protein kinase kinase kinase 7 (MAP3K7, Homo sapiens, UniProt O43318)
Sequence (O43318 1-606, as in one of the studies): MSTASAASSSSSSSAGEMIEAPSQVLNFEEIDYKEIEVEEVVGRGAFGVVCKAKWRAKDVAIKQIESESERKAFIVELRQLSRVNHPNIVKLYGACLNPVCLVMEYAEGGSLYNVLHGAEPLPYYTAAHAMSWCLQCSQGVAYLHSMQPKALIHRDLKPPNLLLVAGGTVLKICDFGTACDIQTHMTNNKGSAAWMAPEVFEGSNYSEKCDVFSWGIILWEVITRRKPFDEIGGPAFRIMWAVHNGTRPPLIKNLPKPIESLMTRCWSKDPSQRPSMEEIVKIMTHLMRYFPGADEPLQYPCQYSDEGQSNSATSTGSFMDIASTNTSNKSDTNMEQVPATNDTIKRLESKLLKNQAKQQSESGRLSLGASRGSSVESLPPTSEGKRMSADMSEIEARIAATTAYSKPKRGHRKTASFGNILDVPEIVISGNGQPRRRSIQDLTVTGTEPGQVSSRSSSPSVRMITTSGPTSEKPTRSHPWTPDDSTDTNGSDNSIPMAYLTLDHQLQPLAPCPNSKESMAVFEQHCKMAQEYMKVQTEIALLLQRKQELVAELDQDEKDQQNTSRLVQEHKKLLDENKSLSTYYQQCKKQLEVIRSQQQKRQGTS

SMILES | assay | setting | remaining binding [%]
CN(C)c1nccc(-c2cnc3ncccn23)n1 | binding | 1 µM | 36
O=C(Nc1c[nH]nc1C(=O)NC1CCNCC1)c1cc(F)cc(F)c1 | binding, competition with immobilised ligand | 1 µM | 83
C=CC(=O)N1CCC(C(=O)NCC(=O)N2CCN(c3nc(-c4cnc(N)nc4C(F)F)nc(N4CCOCC4)n3)CC2)CC1 | binding, competition with immobilised ligand | 1 µM | 100
c1cnn2ncc(-c3ccnc(N4CCC45COC5)n3)c2c1 | binding | 1 µM | 51
Nc1ncc2c(n1)-c1c([nH]c3ccc(C#CC4CC4)cc13)CCCC2 | binding, competition with immobilised ligand | 1 µM | 89
O=C(NS(=O)(=O)c1ccc(NCC2CCOCC2)c([N+](=O)[O-])c1)c1ccc(N2CCN(Cc3ccc(C(F)(F)F)cc3-c3ccc(Cl)cc3)CC2)cc1Oc1cnc2[nH]ccc2c1 | cell-free assay, competition with immobilised ligand | 1 µM | 100
Cc1cnc(Nc2ccc(C(=O)N3CCC(N4CCCC4)CC3)cc2)nc1-c1cc2ccccc2s1 | binding, competition with immobilised ligand | 1 µM | 7.3
COc1cc(-c2cn(C3CCc4ccccc4N(CC(F)(F)F)C3=O)nn2)ccc1-n1ccc(C)n1 (stereo not shown) | cell-free assay, competition with immobilised ligand | 1 µM | 86
O=C(NCCCN1CCOCC1)c1ccc(Nc2ncc(Cl)c(-c3ccc(Cl)s3)n2)cc1 | binding, competition with immobilised ligand | 1 µM | 4.5
COc1cnc(Nc2cccc(S(N)(=O)=O)c2)nc1N1CCN(c2ccccc2)CC1 | binding, competition with immobilised ligand | 1 µM | 85
O=C(NCCCN1CCOCC1)c1ccc(Nc2nccc(-c3cc4ccccc4s3)n2)cc1 | binding, competition with immobilised ligand | 1 µM | 31
C[C@H]1CCN(c2nccc(-c3cnn4ncccc34)n2)C1 | binding | 1 µM | 71
Cc1c(NC(=O)c2cc(C(N)=O)nc3cc(F)ccc23)c(C(F)(F)F)nn1Cc1ccc(C#N)cc1 | cell-free assay, competition with immobilised ligand | 1 µM | 68
CN(c1nccc(-c2cnn3ncccc23)n1)C1CC1 | binding | 1 µM | 82
Cc1cc(NC(=O)c2cccc(S(F)(F)(F)(F)F)c2)cc(-n2ccn3nc(-c4cccnc4)cc23)c1 | cell-free assay, competition with immobilised ligand | 1 µM | 100
COc1ccnn2ncc(-c3ccnc(N(C)C)n3)c12 | binding | 1 µM | 75
C[C@@H](c1cccc(C#N)c1)n1cc(Cl)cc(C(N)=O)c1=N | cell-free assay, competition with immobilised ligand | 1 µM | 100
CN(C)c1ncc(F)c(-c2cnn3ncccc23)n1 | binding | 1 µM | 98
O=C(NCc1ncc(C(F)(F)F)cc1Cl)c1ccc2c(c1)C1(CCS(=O)(=O)CC1)[C@H](C1CC1)N2S(=O)(=O)c1ccc(F)cc1 | cell-free assay, competition with immobilised ligand | 1 µM | 80
N[C@H]1CCN(c2nccc(-c3cnn4ncccc34)n2)C1 | binding | 1 µM | 100
COc1cnc(Nc2cccc(S(N)(=O)=O)c2)nc1N1CCN(c2ccccc2)C(=O)C1 | binding, competition with immobilised ligand | 1 µM | 74
Cn1nc(C(=O)NCc2ccc(C(=O)O)cc2)cc1-c1ccc2[nH]ccc2c1 | cell-free assay, competition with immobilised ligand | 0.1 µM | 95
